Article PMC9082043 (RSC Advances, 2018)
Like-named read-outs stand apart in the source and are kept apart here. Values belong to the compound of their own block, whether it stands above or below them.

Legend:
[1] = system: HepG2 (human liver cancer cells); assay: MTT antiproliferative assay, HepG2; format: cell-based; settings: read-out: IC50 HepG2
Method in brief: (§1)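 MTT assay on HepG2, SK-OV-3, NCI-H460, BEL-7404 and normal HL-7702 cells, with 5-fluorouracil and cisplatin run alongside as positive controls.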

[2] = system: SK-OV-3 (human ovarian cancer cells); assay: MTT antiproliferative assay, SK-OV-3; format: cell-based; settings: read-out: IC50 SKOV-3
Method in brief: as §1

[3] = system: NCI-H460 (human large cell lung cancer cells); assay: MTT antiproliferative assay, NCI-H460; format: cell-based; settings: read-out: IC50 NCI-H460
Method in brief: as §1

[4] = system: HL-7702 (human liver normal cells); assay: MTT cytotoxicity assay, HL-7702 normal cells; format: cell-based; settings: L02, 48 h, read-out: IC50 HL-7702
Method in brief: as §1

[5] = system: BEL-7404 (human liver cancer cells); assay: MTT antiproliferative assay, BEL-7404; format: cell-based; settings: read-out: IC50 BEL-7404, 48 h, mean ± SD of three experiments
Method in brief: as §1

HepG2 xenograft = assay: In vivo antitumor activity, HepG2 xenograft model; set-up: species or system SPF BALB/c nude mice
Method in brief: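 HepG2 xenografts in SPF BALB/c nude mice, randomised into vehicle, low-dose (10 mg kg−1), high-dose (20 mg kg−1) and paclitaxel (5 mg kg−1) groups. All were injected in 5% DMSO/saline (v/v). Tumours were measured twice weekly in two dimensions to give volume, mean ± SD, n = 6. The relative tumour increment rate (T/C, %) was taken at day 41.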

[6] = MTT, 48 h, mean ± SD of three experiments

- IC50 ([1]; Homo sapiens, HepG2, 48 h): 32 ± 0.56 µM
- IC50 ([2]; Homo sapiens, SK-OV-3, 48 h): 26.3 ± 0.57 µM
- IC50 ([3]; Homo sapiens, NCI-H460, 48 h): 45.4 ± 0.94 µM
SMILES: O=c1[nH]cc(F)c(=O)[nH]1 [5-FU, 5-fluorouracil]
- IC50 [4]: 58.7 ± 2.31 µM

SMILES: N.N.[Cl][Pt][Cl] [Cisplatin, cisplatin]
- IC50 [1, 6]: 10.1 ± 0.71 µM
- IC50 [2, 6]: 15.6 ± 1.7 µM
- IC50 [3, 6]: 20.4 ± 0.5 µM
- IC50 [5]: 14.7 ± 0.66 µM

SMILES: CC(=O)O[C@H]1C(=O)[C@@]2(C)[C@H]([C@H](OC(=O)c3ccccc3)[C@]3(O)C[C@H](OC(=O)[C@H](O)[C@@H](NC(=O)c4ccccc4)c4ccccc4)C(C)=C1C3(C)C)[C@]1(OC(C)=O)CO[C@@H]1C[C@@H]2O [Paclitaxel, paclitaxel]
- T/C value (relative tumor increment rate) (HepG2 xenograft; 5 mg kg^−1 dose): 19.0%
- effect on tumour volume in mice (HepG2 xenograft; 3a1 10 and 20 mg kg^−1, paclitaxel 5 mg kg^−1, compared with control): significantly inhibited the increase in the tumour volume
